Activity calls are given as the source filed them. The calls are words filed in the database; no cut-off is given here.
Experiments:
HepG2 = assay: Antiproliferative activity against human HepG2 cells assessed as inhibition of cell proliferation after 72 hrs by MTT assay; format: functional, cell-based; conditions: for IC50: HepG2, 72 h
In short: (§1)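 Cells grown as monolayers in DMEM with 10% FBS, 2 mM L-glutamine, penicillin/streptomycin, 37 °C, 5% CO2. Seeded at 5000/well on day 0. Compounds added after 24 h as five serial dilutions (0,01 to 100 µM), DMSO ≤0.1%, then 72 h. MTT read-out converted to percentage growth. IC50 by linear regression; quadruplicates in three experiments.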

HeLa = assay: Antiproliferative activity against human HeLa cells assessed as inhibition of cell proliferation after 72 hrs by MTT assay; format: functional, cell-based; in short: as §1
MCF7 = assay: Antiproliferative activity against human MCF7 cells assessed as inhibition of cell proliferation after 72 hrs by MTT assay; format: functional, cell-based; in short: as §1
[1] = (§2) Antiproliferative activity against human SW620 cells assessed as inhibition of cell proliferation after 72 hrs by MTT assay; format: functional, cell-based, SW-620; in short: as §1
SW-620 = assay: as §2; format: functional, cell-based; in short: as §1
BJ = assay: Antiproliferative activity against human BJ cells assessed as inhibition of cell proliferation after 72 hrs by MTT assay; format: cell-based; conditions: for inhibition (INH): human; in short: as §1
Calf thymus DNA [2] = assay: Binding affinity to calf thymus DNA assessed as change in melting temperature at drug/ base pair ratio of 0.5 by spectrophotometry; format: nucleic-acid assay; conditions: Bos taurus
In short: (§3)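 CT-DNA absorbance followed at 260 nm from 20 to 100 °C, rising 1 °C per min, in BPE buffer, with or without compound at drug/base-pair ratio 0.25 or 0.5. Tm taken as midpoint of the hyperchromic transition from first-derivative plots. ΔTm is Tm with compound minus Tm of DNA alone.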

Nucleic Acid [3] = assay: Induction of DNA intercalation in supercoiled pUC19 DNA in presence of human topoisomerase 1 assessed as effect on topoisomerase 1-mediated DNA relaxation at 50 uM by agarose gel electrophoresis; format: nucleic-acid assay; conditions: Escherichia coli
In short: (§4)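 Supercoiled pUC19 incubated with human topoisomerase I and graded compound concentrations. Stopped with SDS/proteinase K. DNA forms resolved on 1% agarose in TBE, 2 h at 120 V, stained post-run with ethidium bromide and viewed under UV. Camptothecin was the topo I poison control.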

[4] = target: T1, DNA topoisomerase 1 (Homo sapiens) (UniProt P11387); assay: Inhibition of human topoisomerase 1 assessed as topoisomerase poison activity by measuring generation of open circular DNA using supercoiled pUC19 DNA at 5 to 50 uM by agarose gel electrophoresis
T1 sequence (whole entry): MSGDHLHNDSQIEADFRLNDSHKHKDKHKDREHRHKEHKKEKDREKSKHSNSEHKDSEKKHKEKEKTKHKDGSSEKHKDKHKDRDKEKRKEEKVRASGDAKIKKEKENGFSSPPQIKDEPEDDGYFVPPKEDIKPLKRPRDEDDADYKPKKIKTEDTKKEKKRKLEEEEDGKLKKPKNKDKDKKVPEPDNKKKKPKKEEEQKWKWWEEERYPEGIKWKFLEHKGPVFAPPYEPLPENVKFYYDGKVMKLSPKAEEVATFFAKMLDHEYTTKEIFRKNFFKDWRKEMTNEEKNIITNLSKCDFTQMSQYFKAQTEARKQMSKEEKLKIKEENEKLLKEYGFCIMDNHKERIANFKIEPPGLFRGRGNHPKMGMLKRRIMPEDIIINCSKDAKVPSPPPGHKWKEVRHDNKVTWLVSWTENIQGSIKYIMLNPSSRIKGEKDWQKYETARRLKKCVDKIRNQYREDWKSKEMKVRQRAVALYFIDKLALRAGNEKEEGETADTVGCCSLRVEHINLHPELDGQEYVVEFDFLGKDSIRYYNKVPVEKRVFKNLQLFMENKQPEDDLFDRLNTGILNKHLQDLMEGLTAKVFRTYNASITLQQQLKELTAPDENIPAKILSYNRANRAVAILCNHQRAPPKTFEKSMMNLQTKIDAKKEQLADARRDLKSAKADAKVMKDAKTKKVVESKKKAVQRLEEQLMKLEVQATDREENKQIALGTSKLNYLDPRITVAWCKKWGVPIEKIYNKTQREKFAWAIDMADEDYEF
In short: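 Supercoiled pUC19 plasmid was incubated with human topoisomerase I and graded compound concentrations. Reactions were stopped with SDS and proteinase K. DNA forms were resolved on 1% agarose in TBE (2 h, 120 V), post-stained with ethidium bromide and photographed under UV. Poisoning was read as appearance of nicked DNA, with camptothecin as the positive control.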

Calf thymus DNA [5] = assay: Binding affinity to calf thymus DNA at 50 uM circular dichroism spectroscopy; format: nucleic-acid assay; conditions: Bos taurus
In short: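 CD spectra recorded from 480 to 230 nm, 10 mm path, 20 °C, in BPE buffer. CT-DNA (50 µM) incubated with compound rising from 1 to 60 µM or to 80 µM. Compound without DNA served as the control for intrinsic CD.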

Nucleic Acid [6] = assay: Induction of DNA intercalation in supercoiled pUC19 DNA in presence of human topoisomerase 1 assessed as effect on topoisomerase 1-mediated DNA relaxation at 5 to 50 uM by agarose gel electrophoresis; format: nucleic-acid assay; conditions: Escherichia coli; in short: as §4
Calf thymus DNA [7] = assay: Binding affinity to calf thymus DNA assessed as change in melting temperature at drug/ base pair ratio of 0.25 by spectrophotometry; format: nucleic-acid assay; conditions: Bos taurus; in short: as §3
[8] = Binding affinity to pBluescript 265 bp DNA fragment (unknown origin) at 1 to 25 uM incubated for 15 mins by DNase-1 foot printing assay
In short: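 265 bp EcoRI/PvuII fragment of pBluescript, 3'-end labelled with α[32P]-dATP, incubated with compound (up to 50 µM) for 15 min at 37 °C, then mildly digested with DNase I. Run on 8% denaturing polyacrylamide/8 M urea gels and imaged by phosphor screen. Base positions assigned against a DMS/piperidine G-track.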

Compound | IC50 (HepG2) [µM] | IC50 (HeLa; Homo sapiens, HeLa, 72 h) [µM] | IC50 (MCF7; Homo sapiens, MCF7, 72 h) [µM] | ΔTm (Calf thymus DNA [2]) [°C] | inhibition (HepG2) | inhibition (HeLa) | inhibition (MCF7) | IC50 ([1]; Homo sapiens, SW-620, 72 h) [µM] | inhibition (SW-620) | IC50 (BJ; Homo sapiens, BJ, 72 h) [µM] | inhibition (INH) (BJ; bj, 72 h) | inhibition [4] | further results
CC(=O)Nc1ccc(/N=C2\c3ccccc3CN2c2ccc(NC(C)=O)cc2)cc1 | 71 | > 100 | 38.2 |  | Dose-dependent effect | Dose-dependent effect | Dose-dependent effect | > 100 | Dose-dependent effect | 92.4 | Dose-dependent effect |  | 
Nc1ccc(/N=C2\c3ccccc3CN2c2ccc(N)cc2)cc1 [listing 1 of 2 here] | > 100 | > 100 |  |  |  |  |  | > 100 |  | > 100 | Dose-dependent effect |  | IC50 (MCF7; mcf7): 0.05 µM
CN(C)c1ccc(/N=C2\c3ccccc3CN2c2ccc(N(C)C)cc2)cc1 | 82.3 | 92.5 | 8.99 |  | Dose-dependent effect | Dose-dependent effect | Dose-dependent effect | > 100 | Dose-dependent effect | > 100 | Dose-dependent effect |  | 
Cl.c1ccc2c(c1)CN(c1ccc(C3=NCCN3)cc1)/C2=N/c1ccc(C2=NCCN2)cc1 | 83.2 | 78 | 20 | 19.6 | Dose-dependent effect | Dose-dependent effect | Dose-dependent effect | > 100 | Dose-dependent effect | 8.77 | Dose-dependent effect | inactive | Activity (Nucleic Acid [6]): Active; ΔTm (Calf thymus DNA [7]): 16 °C; Activity (Calf thymus DNA [5]): Active; Activity [8]: inactive
Nc1ccc(/N=C2\c3ccccc3CN2c2ccc(N)cc2)cc1 [listing 2 of 2 here] |  |  |  | 0 | Dose-dependent effect | Dose-dependent effect | Dose-dependent effect |  | Dose-dependent effect |  |  | inactive | Activity (Nucleic Acid [6]): inactive
Cl.Nc1ccc(/N=C2\c3ccccc3CN2c2ccc(N)cc2)cc1 |  |  |  |  |  |  |  |  |  |  | Dose-dependent effect |  | IC50 (HeLa; hela): 62.4 µM; IC50 (MCF7; mcf7): 0.73 µM; IC50 ([1]; sw-620): 51.1 µM; IC50 (BJ; bj): 80.5 µM

Second part, led by results:

IC50 (HepG2) [µM] | IC50 (HeLa; Homo sapiens, HeLa, 72 h) [µM] | IC50 (MCF7; Homo sapiens, MCF7, 72 h) [µM] | ΔTm (Calf thymus DNA [2]) [°C] | Compound | inhibition (HepG2) | inhibition (HeLa) | inhibition (MCF7) | IC50 ([1]; Homo sapiens, SW-620, 72 h) [µM] | inhibition (SW-620) | IC50 (BJ; Homo sapiens, BJ, 72 h) [µM] | inhibition (INH) (BJ; bj, 72 h) | inhibition [4] | further results
40.6 | 60 | 35.6 |  | Cl.N=C(N)c1ccc(N2Cc3ccccc3C2=O)nc1 | Dose-dependent effect | Dose-dependent effect | Dose-dependent effect | 44.8 | Dose-dependent effect | 15.8 | Dose-dependent effect |  | 
43.2 | 97.1 | 0.7 | 0 | Cc1ccnc(/N=C2\c3ccccc3CN2c2cc(C)ccn2)c1 | Dose-dependent effect | Dose-dependent effect | Dose-dependent effect | > 100 | Dose-dependent effect | 80.1 | Dose-dependent effect | inactive | Activity (Nucleic Acid [3]): Active
> 100 | > 100 | > 100 | 4.4 | CC(C)NC(=N)c1ccc(/N=C2\c3ccccc3CN2c2ccc(C(=N)NC(C)C)cn2)nc1.Cl | Dose-dependent effect | Dose-dependent effect | Dose-dependent effect | > 100 | Dose-dependent effect | > 100 | Dose-dependent effect | inactive | Activity (Calf thymus DNA [5]): inactive
51.5 | > 100 | 6.43 |  | CC(C)NC(=N)c1ccc(N2Cc3ccccc3C2=O)nc1.Cl | Dose-dependent effect | Dose-dependent effect | Dose-dependent effect | 79.9 | Dose-dependent effect | 18.1 | Dose-dependent effect |  | 
30.4 | > 100 | 16 | 0 | CC(=O)Nc1ccc(/N=C2\c3ccccc3CN2c2ccc(NC(C)=O)nc2)cn1 | Dose-dependent effect | Dose-dependent effect | Dose-dependent effect | > 100 | Dose-dependent effect | > 100 | Dose-dependent effect | inactive | Activity (Nucleic Acid [6]): inactive
33.9 | 68.8 | 42.1 | 14.6 | Cl.N=C(N)c1ccc(/N=C2\c3ccccc3CN2c2ccc(C(=N)N)nc2)cn1 | Dose-dependent effect | Dose-dependent effect | Dose-dependent effect | > 100 | Dose-dependent effect | > 100 | Dose-dependent effect | inactive | Activity (Nucleic Acid [6]): Active; ΔTm (Calf thymus DNA [7]): 8.8 °C; Activity (Calf thymus DNA [5]): Active
5.51 | 4.46 | 40.5 |  | N#Cc1ccc(/N=C2\c3ccccc3CN2c2ccc(C#N)nc2)cn1 | Dose-dependent effect | Dose-dependent effect | Dose-dependent effect | 83.8 | Dose-dependent effect | 9 | Dose-dependent effect |  | 
88.9 | > 100 | 80.7 |  | Nc1ccc(/N=C2\c3ccccc3CN2c2ccc(N)nc2)cn1 | Dose-dependent effect | Dose-dependent effect | Dose-dependent effect | > 100 | Dose-dependent effect | > 100 | Dose-dependent effect |  | 

Source: ChEMBL document CHEMBL3352181, “Novel phenyl and pyridyl substituted derivatives of isoindolines: Synthesis, antitumor activity and DNA binding features” (Eur J Med Chem, 2014)
